Experiment [1] deals with Staphylococcus aureus. The experiment is described as follows: Antibacterial activity against methicillin-resistant Staphylococcus aureus 78-13607A after 24 hrs by broth microdilution method. Type of experiment: functional. An outline of the steps:
(§1)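 Broth microdilution following NCCLS M7-A6 (2003), with inoculum at the recommended densities. Isolates were placed into panel wells with an autoinoculator and grown in cation-adjusted Mueller-Hinton broth at 35°C in ambient air for overnight to 24 h. Panels were read by eye, and the MIC was taken as no visible growth.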
For orientation: In broth dilution the organism is exposed to a series of concentrations in liquid medium.

Experiment [2] deals with Staphylococcus aureus. The experiment can be described thus: Antibacterial activity against methicillin-resistant Staphylococcus aureus ATCC 33591 after 24 hrs by broth microdilution method. It is filed as functional. An outline of the steps: as §1

SMILES strings stand for the structures. Calls of active or inactive are those of the source.

Among the data in ChEMBL document CHEMBL1157314, “Antibacterial, partially acetylated oligorhamnosides from Cleistopholis patens” (2006) are MIC and Activity values, retold here.

Broadly, the MIC is the smallest concentration in the dilution series that meets the test's criterion for growth inhibition. A higher MIC goes with a need for much substance.

Consider `CO[C@H]1/C=C/O[C@@]2(C)Oc3c(C)c(O)c4c(O)c(c(/C=N/N5CCN(C)CC5)c(O)c4c3C2=O)NC(=O)/C(C)=C\C=C\[C@H](C)[C@H](O)[C@@H](C)[C@@H](O)[C@@H](C)[C@H](OC(C)=O)[C@@H]1C` [RIFAMPIN], for which the MIC against Staphylococcus aureus [1] was not above 0.25 µg/mL; against Staphylococcus aureus [2] (ATCC 33591, 24 h), not above 0.25 µg/mL.
`CC(=O)NC[C@H]1CN(c2ccc(N3CCOCC3)c(F)c2)C(=O)O1`: the result in the experiment with Staphylococcus aureus [1] and in the experiment with Staphylococcus aureus [2] was Active.
As for `C/C(=C\C(=O)OCCCCCCCCC(=O)O)C[C@@H]1OC[C@H](C[C@@H]2O[C@H]2[C@@H](C)[C@H](C)O)[C@@H](O)[C@H]1O`, the result in the experiment on Staphylococcus aureus [1] and in the experiment with Staphylococcus aureus [2] was Active.
